These results are taken from article PMC6586500 (SLAS discovery : advancing life sciences R & D, 2019).

Square brackets hold non-standard residues; d marks the D form. Peptide text beside a SMILES is read from it. * marks the point of attachment. Benzoyl(4-tBu) = CC(C)(C)c1ccc(C(=O)*)cc1; Lys(Et2) = CCN(CC)CCCC[C@H](N)C(=O)O

For test [1], the target named is T1, CBX2 (Homo sapiens, UniProt Q14781).
T1 sequence (Q14781 9-66): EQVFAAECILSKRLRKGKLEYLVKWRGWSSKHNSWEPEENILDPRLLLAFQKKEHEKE
Nature of the test: TR-FRET competition assay, CBX2 chromodomain with UNC4195 tracer. Type of test: binding. The essentials: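 His-tagged protein, biotinylated tracer and TR-FRET reagent (Eu-streptavidin, anti-6X-His ULight antibody) premixed in 20 mM Tris pH 7.5, 150 mM NaCl, 0.05% Tween 20, 2 mM DTT. Added to plates pre-stamped from 10 mM DMSO stocks (100X). Shaken 1 min, spun 1000 x g 2 min, 1 h dark. DMSO and competitor full-column controls per plate. Follow-up used 10-point threefold dilutions and a four-parameter fit for IC50.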

Test [2] deals with T2, CBX7 (Homo sapiens, UniProt O95931).
T2 sequence (O95931 8-62): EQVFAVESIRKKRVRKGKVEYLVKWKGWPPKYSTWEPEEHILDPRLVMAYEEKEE
Nature of the test: TR-FRET competition assay, CBX7 chromodomain with UNC4195 tracer. The class given is binding.

In test [3] the target is T3, MPP8 (Homo sapiens, UniProt Q99549).
T3 sequence (Q99549 55-116): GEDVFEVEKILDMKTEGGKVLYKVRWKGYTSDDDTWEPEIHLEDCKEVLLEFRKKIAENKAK
Nature of the test: TR-FRET competition assay, MPP8 chromodomain with H3K9me3 tracer. The class given is binding. The essentials: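 His-tagged protein plus biotinylated tracer peptide with Eu-streptavidin and anti-6X-His ULight antibody, in 20 mM Tris pH 7.5, 150 mM NaCl, 0.05% Tween 20, 2 mM DTT; 10 µL total. Test compound: 16-point threefold dilution in buffer, in triplicate. Mixed, centrifuged, equilibrated 1 h in the dark, then read. Percent inhibition relative to DMSO (0%) and 100 µM competitor (100%); four-parameter fit gives IC50.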

In test [4] the target is CBX5 (Homo sapiens, UniProt P45973). The conditions noted are these: affinity of CBX5 for H3K9me3; cited from earlier work.
For test [5], the target named is T3, MPP8. The conditions noted are these: MPP8 binding the tracer peptide H3K9me3; cited from earlier work.

Chain of CBX5 (P45973 18-75): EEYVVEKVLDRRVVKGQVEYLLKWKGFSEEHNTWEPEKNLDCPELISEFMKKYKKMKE

In the case of `CCN(CC)CCCC[C@H](NC(=O)[C@H](CC(C)C)NC(=O)[C@H](C)NC(=O)[C@H](Cc1ccccc1)NC(=O)c1ccc(C(C)(C)C)cc1)C(=O)N[C@@H](CO)C(=O)OC` [UNC3866] ({Benzoyl(4-tBu)}-FAL[Lys(Et2)]S-OMe), the IC50 in test [1] was found to be 1500 nM; in test [2], 60 nM; in test [3], 1000 nM. In addition, the inhibition in test [1] (single-dose 25 µM, pilot screen in duplicate, 100% = 100 µM UNC3866) is recorded as 100%.

Regarding “ARTKQTARK(Me3)STGGKAPRKQL-K(Biotin)-NH2 [H3K9me3]”, in test [4], the Kd is around 30000 nM. The affinity entry in test [5] is recorded as “sub-micromolar”.
